Screening results (PubChem BioAssay)
In the library only some 3.3% were active in any assay of this set; here they are far more common.
Xi reactivation: activators of inactive X chromosome reactivation, primary screen, imaging, XiGFP fibroblasts, GFP high-content imaging, set 2; XiGFP mouse fibroblasts, % GFP-positive cells imaging, 3 d; cells co-treated with 5-aza-dC sensitizer; scaled so ellipticine positive control = 100%; activation, % at 7.58 µM; 0.055% of 360,000 active; AID 743238, 2013;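 active means mean normalized replicate activation at least 10% and every replicate at or above 10%; inconclusive means only one of the two criteria met; inactive means mean below 10% and not all replicates reach 10%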;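 further: 0% = median of on-plate neutral control wells and 100% = ellipticine 6 µM median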
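Material: XiGFP fibroblasts, SV40-immortalized. Buffer or medium: DMEM plus 5-aza-dC sensitizer. Compound: single concentration per compound, delivered by pin transfer. Times: 3 days compound exposure. Controls: ellipticine 6 µM.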
DENV2 CPE: inhibitors of DENV2 cytopathic effect, primary screen, cell-based, plate reader, single concentration. DENV2-infected cells, cytopathic effect rescue. AID 651640, 2012. 1.7% of 350,000 active. CPE inhibition, % at 9.99 µM; in the data active means CPE inhibition above about 20%, passing the limit was not always enough; inconclusive means no clear call, values can overlap the other calls; tested in BHK-21 cells;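 further: 0% = median of neutral control wells and 100% = median of positive control wells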
E-selectin induc: E-selectin induction in HUVECs, primary screen, imaging, HUVEC, immunofluorescence imaging, single point | P16581 | normalized: neutral wells 0, TNF-alpha wells 100 | activation, % at 7.58 µM | 0.37% of 260,000 active | AID 686992, 2013;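 active means mean E-selectin-positive cell signal at least 10% of the positive control, reached in at least 60% of replicates, without over 20% cell loss; inconclusive means no rule given, readout overlaps actives, possibly toxicity-flagged; inactive means the rest, including those meeting only one limit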
Target sequence (P16581 whole entry, looked up): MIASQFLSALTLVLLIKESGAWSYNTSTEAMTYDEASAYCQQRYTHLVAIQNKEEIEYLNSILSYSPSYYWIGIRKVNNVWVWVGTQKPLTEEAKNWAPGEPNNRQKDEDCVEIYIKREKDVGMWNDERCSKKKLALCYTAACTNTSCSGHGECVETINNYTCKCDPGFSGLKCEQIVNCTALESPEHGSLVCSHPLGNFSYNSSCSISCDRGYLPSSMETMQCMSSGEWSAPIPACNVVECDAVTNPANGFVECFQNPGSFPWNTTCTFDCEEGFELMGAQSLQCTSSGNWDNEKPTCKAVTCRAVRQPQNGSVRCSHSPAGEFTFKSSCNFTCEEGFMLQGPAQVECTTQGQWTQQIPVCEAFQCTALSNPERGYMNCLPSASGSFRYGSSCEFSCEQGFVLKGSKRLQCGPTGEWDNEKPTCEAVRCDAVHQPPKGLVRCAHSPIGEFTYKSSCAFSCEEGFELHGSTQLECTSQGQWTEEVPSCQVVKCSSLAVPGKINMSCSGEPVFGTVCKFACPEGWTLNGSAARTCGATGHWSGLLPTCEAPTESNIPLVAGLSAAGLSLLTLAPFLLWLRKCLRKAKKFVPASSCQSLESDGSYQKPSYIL
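System: HUVEC / Compound: single concentration / Signal: immunofluorescence imaging / Read-out: percent E-selectin-positive cells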
Statin myotox sup: suppressors of statin myotoxicity in C2C12 myotubes, primary screen, cell-based, single point, plate reader | C2C12 myotubes + simvastatin, ATP luminescence, 48 h; scaled: DMSO 0, geranylgeraniol control 100 | 0.78% of 330,000 active | AID 602340, 2012 | rescue of ATP level, % at 7.49 µM;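 active means mean ATP rescue above about 67%, or every replicate alone reaching that limit, limit read from the data, passing the limit was not always enough; inconclusive means no clear call, values can overlap the other calls; inactive means mean under the limit and some replicate under it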;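 further: myotubes were challenged with 10 µM simvastatin during compound exposure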
PglD inh: C. jejuni PglD acetyltransferase inhibitors, primary screen, biochemical, DTNB colorimetric, single point; UDP-N-acetylbacillosamine N-acetyltransferase PglD (Campylobacter jejuni); purified PglD enzyme, DTNB colorimetric CoA detection; inhibition, % at 12.5 µM; 0.098% of 360,000 active; AID 602405, 2012; in the data active means inhibition above about 16%, passing the limit was not always enough; inconclusive means no clear call, values can overlap the other calls
FGF22 binding: binders of human FGF22 protein, primary screen, FGF22 synaptogenesis inhibitor project, biophysical, thermal shift, single point; Fibroblast growth factor 22 (Homo sapiens), Q9HCT0; recombinant FGF22 thermal shift, SYPRO orange fluorescence; percent of sucrose octasulfate shift, DMSO zero; activity (Tm shift, normalised), % at 9.99 µM; 1.5% of 340,000 active; AID 651658, 2012;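 active means mean Tm shift, scaled 0 neutral to 100 positive control, at about 1.3% or above, every replicate too, limit read from the data; inconclusive means no clear call, values can overlap the other calls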
Starred values were filed as active, the others as inactive; ? = inconclusive; . = no result shown.

SMILES	Xi reactivation	DENV2 CPE	E-selectin induc	Statin myotox sup	PglD inh	FGF22 binding
Cc1cccc(NC(=O)CSc2ncnc3c2oc2ccccc23)c1	0.1	-3.4	-0.2	1.6	0.1	-0.1
O=C(Nc1ccc(F)cc1)C1CCCN(S(=O)(=O)c2ccc3[nH]c(=O)ccc3c2)C1 (configuration not stated)	0.0	115.4*	.	2.0	-1.0	-0.2
COc1ccc(/C=C/C2=NN(Cc3ccccc3)C(=O)CC2)cc1	0.0	-0.8	1.3	3.9	.	43.1*
CNc1ccccc1C(=O)OCC(=O)c1ccc(F)cc1	0.0	0.0	.	.	.	42.9
O=C1CN(S(=O)(=O)Cc2ccccc2)C[C@@H]2[C@@H](c3ccc(C#Cc4cccnc4)cc3)[C@H](CO)N12	0.1	0.9	0.0	.	.	.
N#Cc1c(-c2ccccc2F)cc(C2CC2)nc1SCC(=O)c1cccs1	60.0*	.	.	-4.3	-3.2	.
CN1C(=O)c2cc(NC(=O)c3ccccc3)ccc2OC[C@H]2O[C@@H](CC(=O)O)CC[C@H]21	0.2	3.0	0.0	12.3	2.9	0.0
Cc1cc(C(=O)N2CCN(Cc3ccc4c(c3)OCO4)CC2)cs1	.	-8.9	.	91.6*	-5.5	0.2
O=C(C[C@H]1C[C@H]2c3cc(NS(=O)(=O)c4ccccc4)ccc3O[C@H]2[C@@H](CO)O1)NCC1CC1	0.2	-1.4	0.1	-10.4	-0.5	-0.6
COCCNC(=O)C[C@H]1C=C[C@H](NC(=O)NC2CCCCC2)[C@@H](CO)O1	1.2	-8.5	-0.5	1.2	0.7	0.0
O=C(Nc1cc(F)ccc1F)N1CC(=O)N2[C@H](CO)[C@H](c3ccc(-c4cccnc4)cc3)[C@@H]2C1	0.1	29.5*	0.6	.	.	.
C/C=C/c1ccc([C@@H]2[C@@H](CO)N(C(C)=O)[C@@H]2CNC(=O)CC2CC2)cc1	0.0	85.6*	0.2	3.6	-1.3	-0.2
COc1ccc(CNC(=O)/C=C/c2cc3c(cc2Br)OCO3)cc1	.	.	.	85.6*	-8.8	.
C[C@H](CO)N1C[C@H](C)[C@H](CN(C)S(C)(=O)=O)OCCCC[C@H](C)Oc2ccc(NC(=O)Nc3ccc(C(F)(F)F)cc3)cc2C1=O	-1.1	-1.1	0.4	.	4.3	-1.1
[N-]=[N+]=NCc1ccccc1C[C@]1(C(=O)N2CCOCC2)COC(c2ccc(OCCCO)cc2)=N1	.	9.4	.	.	-6.5	-0.3
Cc1ccccc1OCc1n(CC(=O)OC2CC(C)CCC2C(C)C)c2ccccc2[n+]1C (configuration not stated)	0.0	-6.7	.	.	.	43.3*
COc1ccc(Cc2noc(CN(C)CCc3ccccc3)n2)cc1OC	-0.1	-3.2	.	27.7	1.0	0.0
NC12CC3CC(C1)CC(CC(=O)O)(C3)C2	0.0	0.9	.	-6.3	1.7	0.3
Cc1ccc(NC(=O)Nc2ccc3c(c2)C(=O)N(C)[C@@H]2CC[C@H](CC(=O)NCC(F)(F)F)O[C@@H]2CO3)cc1	0.0	0.9	2.1	-9.2	-0.7	0.0
COc1ccc(Cl)cc1NC(=S)NNC(=O)c1cccnc1	0.1	-6.0	.	.	.	42.9*
COc1ccc(NC(=O)N(C)C[C@H]2Oc3ccc(NS(C)(=O)=O)cc3CC(=O)N([C@@H](C)CO)C[C@@H]2C)cc1	0.0	2.2	-0.1	-8.3	-2.0	-0.1
O=Cc1ccc(F)c([B-](F)(F)F)c1	0.1	-12.2	0.1	-7.1	0.8	43.5*
O=C(C1CCCC1)N1CC2(C1)[C@@H](c1ccccc1)[C@@H](CO)N2C(=O)NC1CCCC1	0.0	4.9	0.0	.	.	.
C/C(=N\NC(=O)c1cc(-c2ccc(Br)s2)[nH]n1)c1ccncc1	0.3	?	0.0	-35.9	2.0	0.1
CN(C)c1ccc(/C=N/N2CCN(Cc3ccccc3Cl)CC2)cc1	0.3	55.1*	.	-18.5	0.3	-0.1
SMILES	Xi reactivation	DENV2 CPE	E-selectin induc	Statin myotox sup	PglD inh	FGF22 binding
CC1(C(=O)NCc2ccco2)Cc2c(-c3ccc(C(N)=O)cc3)ccnc2O1 (configuration not stated)	0.2	39.9*	.	-8.5	3.9	-0.1
C[C@H](CO)N1C[C@H](C)[C@@H](CN(C)C(=O)Nc2ccc(C(F)(F)F)cc2)OCCCC[C@H](C)Oc2ccc(NS(=O)(=O)c3ccccc3)cc2C1=O	0.0	40.7*	0.1	.	3.2	-0.1
C[C@@H]1CN([C@H](C)CO)C(=O)c2cc(C#CC3CC3)cnc2O[C@@H]1CN(C)Cc1ccccc1C(=O)O	0.3	?	-0.2	7.0	0.6	-0.2
CC(=O)NC(=S)Nc1ccc(-c2nc3ccc(C)cc3s2)cc1	.	-5.2	.	-24.5	0.3	0.1
C[C@H](CO)N1C[C@H](C)[C@H](CN(C)Cc2ccc(C(=O)Nc3ccccc3N)cc2)Oc2c(NS(=O)(=O)c3cn(C)cn3)cccc2C1=O	0.0	33.8*	.	.	.	-0.1
C=CCC[C@@H](Cc1ccc(F)cc1)C(=O)OCCNC(=O)[C@@H](CC=C)CC(=O)N[C@H](CO)Cc1ccccc1	0.0	44.2*	-0.1	4.5	-6.3	0.1
CN(C)C(=O)c1ccc(-c2ccc([C@@H]3[C@@H](CO)N(C(=O)C4CCC4)[C@H]3C#N)cc2)cc1	-0.1	50.1*	0.9	6.8	3.6	-0.2
C[C@@H]1CN([C@@H](C)CO)C(=O)c2cc(NC(=O)CCCCCC(=O)Nc3ccccc3N)ccc2O[C@H]1CN(C)Cc1ccncc1	0.3	41.5*	.	.	.	-0.1
COc1cccc(C#Cc2ccc([C@H]3[C@@H](CO)N4C(=O)CN(C(=O)Cc5ccccc5)C[C@H]34)cc2)c1	0.0	3.3	-0.2	.	.	.
CS(=O)(=O)Nc1ccc2c(c1)[C@@H]1C[C@@H](CC(=O)NC3CCCC3)O[C@H](CO)[C@@H]1O2	0.0	3.6	-0.3	4.2	2.4	0.0
COc1ccccc1CN1[C@@H](CC(C)=O)c2cc(C(F)(F)F)ccc2S1(=O)=O	-0.4	71.3*	-0.3	4.5	3.2	0.0
Cc1noc(C)c1NC(=O)N(C)C[C@@H]1Oc2ccc(NC(=O)CCCCCC(=O)Nc3ccccc3N)cc2C(=O)N([C@H](C)CO)C[C@@H]1C	0.0	15.0	-1.2	.	.	-0.1
CCC1(c2ccccc2)NC(=O)N(CC(=O)Nc2ccccc2N2CCCCC2)C1=O (configuration not stated)	0.3	-6.9	-0.2	.	2.5	0.1
C[C@H]1CN([C@@H](C)CO)C(=O)Cc2cc(NC(=O)Cc3ccccc3)ccc2O[C@H]1CN(C)Cc1ccc2c(c1)OCO2	0.1	-10.9	0.0	12.7	-1.2	0.9
